Molecules are shown by their SMILES.

The experiment relates to RAW264.7. Description: Antiinflammatory activity in mouse RAW264.7 cells assessed as inhibition of LPS-stimulated nitric oxide production pretreated for 2 hrs before LPS challenge measured after 18 hrs by Griess method. Type of experiment: functional, cell-based. An outline of the steps: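 Murine RAW264.7 macrophages are stimulated with LPS, and NO released into the medium is measured. The read-out is an IC50.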
A word on the IC50: it is the concentration that gives 50% inhibition. With `CCO[C@]12OC(=O)C(C)=C1C1=C3[C@@](C)(C2=O)[C@@H]2C[C@@H]2[C@@]3(O)C[C@@H]2[C@]13OC(=O)C1=C3C[C@H]3[C@](O)(COC(=O)/C(C)=C/COC(=O)CCC(=O)OC1)[C@H]1C[C@H]1[C@]23C`, the IC50 is > 10 µM.

For the compound `CC1=C2C3=C4C(=C[C@@H]5[C@]36OC(=O)C3=C6C[C@H]6[C@](O)(COC(=O)/C(C)=C/COC(=O)CCC(=O)OC3)[C@H]3C[C@H]3[C@]56C)[C@H]3C[C@H]3[C@]4(C)[C@@H](O)[C@@]2(O)OC1=O`, the IC50 was 0.22 µM.

With `C=C1CC[C@H]2C(C)(C)[C@@H](O)CC[C@]2(C)[C@H]1C/C=C(\C)C=O`, the IC50 is > 10 µM.

Turning to `C=C1C[C@@H](O)[C@H]2C(C)(C)[C@@H](O)CC[C@]2(C)[C@H]1C/C=C(\C)C=O`, the IC50 is > 10 µM.

Regarding `CC1=C2C[C@@H]3[C@](C)(CCC[C@]3(C)O)C[C@@H]2OC1=O`, the half-maximal inhibitory concentration (IC50) is > 10 µM.

Consider `CC1=C2C[C@@H]3[C@](C)(CCC[C@]3(C)O)C[C@]2(O)OC1=O`, for which the IC50 was > 10 µM.

In the case of `C=C1CC[C@@H]2[C@](C)(O)C[C@@]3(O)OC(=O)C(C)=C3[C@@]2(O)C1`, the IC50 is > 10 µM.

For the compound `C[C@@H]1C[C@H]2[C@@H]3CCC4=CC(=O)C=C[C@]4(C)[C@@]3(F)[C@@H](O)C[C@]2(C)[C@@]1(O)C(=O)CO` [DEXAMETHASONE], the IC50 came out at 0.47 µM.

Turning to `COC(=O)/C(C)=C1\C(=O)[C@H](O)[C@]2(C)C3=C(C[C@@H]4[C@]5(OC(=O)C6=C5C[C@H]5[C@](O)(COC(=O)/C(C)=C/COC(=O)CCC(=O)OC6)[C@H]6C[C@H]6[C@]45C)[C@H]31)[C@H]1C[C@H]12` [SHIZUKAOL B], the IC50 came to 0.15 µM.

In the case of `COC(=O)/C(C)=C1/C(=O)[C@H](O)[C@]2(C)C3=C1[C@]14OC(=O)C(COC(C)=O)=C1C[C@H]1C[C@H]5C[C@H]5[C@]1(C)[C@@H]4C[C@]3(O)[C@H]1C[C@H]12` [SHIZUKAOL D], the IC50 was 7.22 µM.

Source of the values: ChEMBL document CHEMBL2034896, “Terpenoids from Chloranthus serratus and their anti-inflammatory activities” (J Nat Prod, 2012).
